# Screening data (PubChem BioAssay)
# APJ agonist = agonists of human apelin receptor APJ, primary screen, CHO-K1 cells, PathHunter beta-arrestin, luminescence; P35414; 0% DMSO wells, 100% apelin; activation, % at 20 µM; 0.11% of 330,000 active;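 active = activation more than six SD over the plate average, tested at 20 µM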;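 note: 0% = DMSO alone and 100% = apelin-13 at 10 nM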
# Target sequence (P35414 whole entry, looked up): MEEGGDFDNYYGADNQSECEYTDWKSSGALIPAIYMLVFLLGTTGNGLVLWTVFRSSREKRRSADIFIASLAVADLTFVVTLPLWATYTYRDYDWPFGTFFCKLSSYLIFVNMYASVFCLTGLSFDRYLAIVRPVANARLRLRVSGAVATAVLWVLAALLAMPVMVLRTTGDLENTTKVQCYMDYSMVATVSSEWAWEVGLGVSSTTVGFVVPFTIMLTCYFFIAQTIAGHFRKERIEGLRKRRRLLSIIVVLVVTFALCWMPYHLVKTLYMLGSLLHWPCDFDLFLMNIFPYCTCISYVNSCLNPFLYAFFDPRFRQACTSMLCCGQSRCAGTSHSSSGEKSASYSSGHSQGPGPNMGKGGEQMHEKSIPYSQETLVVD
#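 Material: CHO-K1 APJ beta-arrestin complementation cell line; Input: cell density 1000 per well; Incubation: compound stimulation 90 min at 25 °C, detection 60 min; Signal: luminescence from split beta-galactosidase complementation, Galacton Star/Emerald II substrate; Controls: DMSO-only wells as negative, 10 nM Apelin-13 as positive control.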
# CXCR6 block = CXCR6 receptor inhibitors, primary screen, cell-based, beta-arrestin, luminescence, CHO-K1 PathHunter, 1536-well; inhibition, % at 20 µM; AID 602244, 2012; 0.36% of 360,000 active; C-X-C chemokine receptor type 6 (Homo sapiens), O00574; in the data active = inhibition above about 34%, passing the limit was not always enough;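 note: antagonist mode with CXCL16 agonist at 10 nM final; 0% = 10 nM CXCL16 with DMSO and 100% = unstimulated wells without agonist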
# APJ antagonist = antagonists of human apelin receptor APJ, primary screen, CHO-K1 cells, beta-arrestin complementation, luminescence | P35414 | inhibition, % at 20 µM | 0.32% of 330,000 active | AID 2521, 2010;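 active = inhibition above about 40% at 20 µM, limit read from the data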;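 note: cells challenged with 10 nM apelin-13 agonist together with compound; plate controls were apelin-13 plus DMSO wells for no effect and DMSO wells lacking apelin-13 for full effect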
# HTR2A ag = mouse Htr2a agonists via beta-arrestin recruitment, primary screen, cell-based, luminescence | 0.66% of 360,000 active | activation, % at 7.6 µM | CHO-K1 mHTR2A beta-arrestin complementation; percent of 30 µM serotonin response;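 active = activation above a run cutoff, the mean activation of all tested compounds plus 3 SD, cut at about 14% in these data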;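 note: 0% = plate median of compound wells and 100% = 30 µM serotonin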
# EBI2 block = EBI2 receptor antagonists, beta-arrestin recruitment, primary screen, cell-based, luminescence, 7a,25-OHC stimulation, uHTS. G-protein coupled receptor 183 (Homo sapiens), P32249. 7a,25-OHC stimulated. inhibition, % at 5 µM. 0.81% of 360,000 active. AID 651636, 2012; in the data active = inhibition above about 38%;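 note: enzyme fragment complementation signal reports receptor beta-arrestin coupling in cells; 0% = agonist plus DMSO wells and 100% = wells without agonist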
# CCR6 antag = CCR6 receptor antagonists, primary screen, cell-based, CHO-K1, luminescence, beta-arrestin, uHTS | inhibition, % at 20 µM | CHO-K1 CCR6 PathHunter beta-arrestin, CCL20-stimulated | AID 493098, 2011 | 0.49% of 340,000 active | C-C chemokine receptor type 6 (Homo sapiens), P51684;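 active = compounds whose inhibition of the agonist-driven luminescence signal at 20 µM reaches about 50%, limit read from the data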;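 note: cells stimulated with CCL20 at 14 nM final; plate controls were DMSO with CCL20 for no effect and DMSO without agonist for full effect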
# APJ antag confirm = APJ antagonists blocking beta-arrestin recruitment, confirmation, cell-based, luminescence, single concentration, uHTS hits. shares compounds with APJ antagonist. antagonist mode. inhibition, % at 20 µM. 66% of 950 active; in the data active = inhibition above about 50%
# CXCR6 confirm = CXCR6 receptor antagonists, confirmation, cell-based, single concentration, beta-arrestin, luminescence. shares compounds with CXCR6 block. CHO-K1 CXCR6 PathHunter beta-arrestin. inhibition, % at 20 µM. 65% of 700 active;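 active = mean inhibition over four retests above 40%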;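 note: receptor stimulated with 10 nM CXCL16 agonist; beta-galactosidase fragment complementation upon beta-arrestin recruitment to receptor; plate controls were CXCL16 plus DMSO for no effect and DMSO without CXCL16 for full effect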
# Starred values were filed as active, the others as inactive; / = not tested or not shown. Sampled rows, rich in hits. Any-hit rate of the full collection: about 2.1%.
SMILES,APJ agonist,CXCR6 block,APJ antagonist,HTR2A ag,EBI2 block,CCR6 antag,APJ antag confirm,CXCR6 confirm
O=C(NNc1ccc([N+](=O)[O-])cc1[N+](=O)[O-])c1ccco1,-16,44*,51*,-7,8,58*,79*,48*
CC(=O)OCCCNc1cc(Sc2nc3ccccc3s2)c2nonc2c1[N+](=O)[O-],-6,93*,77*,1,63*,104*,101*,103*
O=c1cc(CSc2ccc(Cl)cc2)nc(-c2ccccn2)[nH]1,-11,54*,51*,-8,48*,79*,70*,68*
COc1cc(C(CC(=O)Nc2ccc(C)cn2)N2Cc3ccccc3C2=O)cc(OC)c1OC (stereo unspecified),-1,1,6,0,-8,1,/,/
COc1cccc(C(=O)NC(=S)N2CCN(c3ccc(C(F)(F)F)cc3[N+](=O)[O-])CC2)c1,-2,48*,12,-1,-2,/,/,49*
COC(=O)c1ccc2c(c1)C(C)(C)C(/C=C/c1ccccc1O)=[N+]2C,1,68*,63*,-7,16,89*,124*,93*
CC(C)c1ccc(O)c(NC(=S)NC(=O)c2cccnc2)c1,-10,60*,59*,-9,22,69*,84*,67*
Cc1ccc(C23CC4CC(CC(C(=O)NC(C)C(=O)O)(C4)C2)C3)cc1 (stereo unspecified),-3,-14,-7,1,-5,11,/,/
CCOC(=O)C1=C(COC(=O)/C=C/c2ccc([N+](=O)[O-])cc2)NC(=O)NC1C (stereo unspecified),2,0,-63,1,0,-10,/,/
O=C1C=CC(=O)N1CCNc1ncc(C(F)(F)F)cc1Cl,-1,97*,-12,-5,11,/,/,77*
CCCC(=O)OCCNc1cc(Sc2nc3ccccc3[nH]2)c2nonc2c1[N+](=O)[O-],-7,94*,87*,-10,7,118*,126*,103*
C1CSC2(N1)C1CC3CC(C1)CC2C3 (stereo unspecified),1,10,14,4,3,6,/,/
CC1=NN(c2ccccc2)C(=O)/C1=C\C=C\c1ccccc1,-3,12,3,1,7,19,/,/
CCS(=O)(=O)c1ncc(Cl)c(C(=O)Nc2ccc(S(=O)(=O)N3CCC(C)CC3)cc2)n1,-7,83*,71*,-8,49*,92*,98*,93*
Cc1cc(NC(=O)c2cccc(S(=O)(=O)N3c4ccccc4CC3C)c2)no1 (stereo unspecified),-2,2,-12,-6,16,7,/,/
Cc1ccc(CCNC(=O)C2CCN(S(=O)(=O)c3cccc4nonc34)CC2)cc1,1,6,9,2,1,10,/,/
O=C(O)c1cccc(NC(=S)NC(=O)c2cncc(Br)c2)c1,-4,58*,43*,1,-3,42,81*,27
CCOc1cc(NC(=S)NCC2CCCO2)c(OCC)cc1NC(=O)c1ccccc1 (stereo unspecified),1,2,24,3,32,6,/,/
O=C(O)c1cccc(-n2cccc2/C=C2\NC(=O)N(Cc3ccc(F)cc3)C2=O)c1,-3,15,2,4,-5,20,/,/
CCOC(=O)C1=C(C)c2ccccc2N(C(=O)OC)C1(C)C(=O)OCC (stereo unspecified),/,-3,/,-2,1,19,/,/
O=C(Nc1nc(-c2ccccn2)cs1)Nc1ccc(F)cc1F,-8,65*,41*,-11,36,67*,65*,79*
C=CCn1c(=O)c2c(nc3n2CC(C)CN3c2cccc(OC)c2)n(C)c1=O (stereo unspecified),-8,49*,48*,-2,22,59*,77*,51*
O=C(N/N=C(\c1ccccc1)c1cccnc1)c1cccc(F)c1,-17,83*,70*,-28,21,101*,88*,94*
NS(=O)(=O)c1ccc(NC(=O)/C=C/c2ccco2)cc1,1,-3,-12,2,1,0,/,/
COc1ccc(-c2cc3nc(-c4ccccc4)cc(N4CCN(C(=O)c5ccccc5)CC4)n3n2)cc1,/,2,/,-3,38,/,/,/
SMILES,APJ agonist,CXCR6 block,APJ antagonist,HTR2A ag,EBI2 block,CCR6 antag,APJ antag confirm,CXCR6 confirm
NS(=O)(=O)c1ccc(NC(=O)COC(=O)CCc2nc3ccccc3c(=O)[nH]2)cc1,-4,6,45*,0,3,3,31,/
COc1ccc(C)cc1NC(=O)C1CCN(S(=O)(=O)c2cccc3cccnc23)CC1,0,-4,-2,-6,-1,4,/,/
CCC1=NN(C(=O)c2ccc([N+](=O)[O-])cc2)C(O)(c2ccccc2)C1 (stereo unspecified),-10,64*,45*,-6,10,82*,71*,42*
CCOc1ncccc1C(=O)OCc1cc(=O)oc2c(C)c(C)ccc12,/,0,/,0,9,-4,/,/
O=C(N/N=C/c1ccc([N+](=O)[O-])o1)c1sc2ccccc2c1Cl,-5,41*,-21,-5,4,50,/,43*
COC(=O)c1ccc(C)c(-n2c(=O)n(Cc3ccccc3)c(=O)c3[nH]cnc32)c1,-9,66*,61*,-11,22,64*,122*,49*
O=C(O)Cn1nc(C(F)(F)F)c2c1CCCCC2,4,-8,-8,5,-2,-10,/,/
Cc1cccc(-n2ccnc2SCC(=O)O)c1C,-1,-1,10,1,-7,-8,/,/
O=S(=O)(c1ccccc1)N1CCN(S(=O)(=O)c2ccc(F)cc2)CC1,-5,-8,0,6,-2,8,/,/
O=C(COc1c(F)c(F)c(C(F)(F)F)c(F)c1F)Nc1ccc(N2CCOCC2)c(Cl)c1,-4,-12,-1,2,0,20,/,/
